# High-throughput results deposited in PubChem by Broad Institute.
# In the library only some 3.1% were active in any assay of this set; here they are far more common.
# T cruzi repl = inhibitors of intracellular T. cruzi growth, primary screen, luminescence, NIH3T3 host cells. T. cruzi beta-gal in NIH3T3, 90 h. inhibition, % (test concentration not listed). 300,000 tested, 1.4% active. AID 1885, 2009;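 active means mean inhibition across valid replicates above about 55%, limit read from the data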;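 further: signal also drops with host cell toxicity which is not excluded here; 0% = plate median of DMSO wells and 100% = zero luminescence signal; higher percent means less beta-gal luminescence so fewer parasites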
#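 assay system = mouse NIH/3T3 fibroblasts infected with β-gal-expressing T. cruzi Tulahuen C4 | input = 5,000 NIH/3T3 host cells per well | buffer or medium = DMEM plus 2% FBS | timing = 3 h host attachment, then at least 90 h co-culture | measured by = GalScreen luminescence, 60 min | evaluation = luminescence reflecting intracellular parasite burden, expressed as percent inhibition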
# Calb FLC = C. albicans growth inhibition with fluconazole, primary screen, CaCi-2 strain, Alamar Blue fluorescence; C. albicans CaCi-2 + fluconazole, 48 h; growth inhibition, % (concentration not given with the values); 300,000 tested, 0.57% active; AID 1979, 2009;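 active means growth inhibition above about 58% in most replicates, limit read from the data, passing the limit was not always enough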;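 further: all wells also contain fluconazole at 8 µg/ml as a sub-toxic cotreatment; 0% = median of DMSO wells and 100% = median of geldanamycin control wells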
# PolyA inh = polyadenylation inhibitors in yeast reporter cells, primary screen, luminescence, S. cerevisiae. S. cerevisiae SKY197-pL101 polyadenylation reporter, beta-gal luminescence; efflux-impaired pdr1/pdr3 knockout yeast; score 100 = 6 SD above DMSO. activity score, % at 12 µM. 300,000 tested, 0.02% active;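 active means lowest replicate activity score at least 50, where 100 means six control SD above control mean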;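 further: yeast exposed to compound for 9 h at 30 °C; higher score means more reporter readthrough which indicates perturbed polyadenylation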
# HIF act = HIF pathway transcriptional activators, primary screen, cell-based, U2OS HRE-luciferase, luminescence; U2OS HRE-luciferase reporter; normalized: DMSO 0%, desferrioxamine 100%; activation, % at 7.5 µM (by protocol); 300,000 tested, 0.32% active; AID 1910, 2009;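 active means mean activation of at least 10% of the iron chelator positive control signal, with at least half of replicates also reaching 10%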
# CSC inhib = cancer stem cell viability inhibitors, primary screen, luminescence; AID 2717, 2010; 300,000 tested, 1.1% active; inhibition, % at 7.5 µM; cancer stem cell-like cells viability; in the data active means inhibition above about 75%; tested in HMLE shEcad cells
# Beta apoptosis = inhibitors of cytokine-induced beta cell apoptosis, primary screen, luminescence. protection from apoptosis, % (concentration not given with the values). INS-1E cytokine-induced death, ATP luminescence, 48 h; percent of positive-control rescue, neutral wells zero. 300,000 tested, 0.8% active;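 active means Every replicate reaches about 75%, or at least half do and their mean reaches it too, limit read from the data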;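 further: 0% = cytokine-treated negative control wells and 100% = positive control rescue; higher means more ATP so stronger rescue from cytokine killing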
# * hit, by the source's call; ? = inconclusive; · = no result given.
SMILES,T cruzi repl,Calb FLC,PolyA inh,HIF act,CSC inhib,Beta apoptosis
Cc1cc(C)n(C(=O)c2sc3cc(F)ccc3c2Cl)n1,8,-5,-6,0,3,-1
O=[N+]([O-])c1ccc(O)c(/C=N/Nc2ccccn2)c1,51,-6,-75,63*,118*,105*
CCCN(CCC)C(=O)Nc1cc(Cl)ccc1OC,-1,-15,-3,-1,-13,-5
O=C(Nc1ccccn1)c1cccc(S(=O)(=O)N2CCCC2)c1,-3,-4,-3,0,1,-5
CCCCCCCC(=O)Nc1cc(C(=O)NCCC)ccc1N1CCC2(CC1)CC(c1ccccc1)=NO2,57*,13,-27,0,8,·
O=C1S/C(=C\c2ccc(O)c([N+](=O)[O-])c2)C(=O)N1c1ccccc1Cl,11,41,83*,1,31,29
COc1ccccc1CC(=O)O/N=C(\N)Cc1cccc2ccccc12,23,3,-21,0,-12,-6
COc1ccnc(Oc2ccccc2)c1C(N)=O,-12,22,-1,0,3,3
CCNC(=O)N(C)C[C@H]1N[C@@](CC)(C(=O)OC)[C@H]2C(=O)N(C)C(=O)[C@@H]12,·,·,·,·,-4,-1
O=C(/C=C/c1ccc(N2CCC(c3ccccc3)=N2)cc1)c1ccccc1,11,38,-8,0,92*,7
Cc1c(NC(=S)/C=C2\N(C)c3ccccc3C2(C)C)c(=O)n(-c2ccccc2)n1C,-4,23,-6,0,-5,37
NS(=O)(=O)c1ccc(NC(=O)CNC(=O)c2ccc3c(c2)OCO3)cc1,·,·,·,·,-15,7
O=C(O)c1cccc(N/N=C(\N=Nc2ccccc2)c2ccccc2)c1,8,-20,-9,-2,88*,-1
CC(=O)/C=C1\N(C)c2ccc(C)cc2C1(C)C,66*,1,-24,0,-7,99*
COc1cc(C(=O)OCC(=O)N(C)c2ccccc2)cc(OC)c1OC,13,-9,-10,0,-1,-3
CC1(C(=O)NC(=S)NNC(=O)c2ccncc2)CCCCC1,-2,-5,-15,0,1,·
COCC(=O)NCc1ccc2c(c1)cc(C)n2C,3,7,9,0,-8,-3
CCCCNC(=S)N(C)/N=C/c1ccc2c(c1)OCO2,26,10,-16,0,83*,-1
Cc1cc(-c2ccccc2)nc2cc(C(=O)N(Cc3ccccc3)Cc3ccccc3)nn12,29,2,-7,0,83*,19
Cn1c(=O)cc(C(=O)N/N=C/c2ccc(F)cc2)[nH]c1=O,-18,-8,7,12*,-3,0
O=C1NN(c2ccc(Cl)c(Cl)c2)C(=O)/C1=C/c1ccc(-c2ccccc2C(=O)O)o1,-10,81*,-10,-2,0,1
Oc1ccc(N=Nc2ccc3c(c2)OCO3)c2ccccc12,?,2,-16,·,140*,99*
CC(=O)Nc1cccc(NC(=O)C2CCCN2C(=O)Nc2ccccc2C)c1 (stereo not drawn),0,15,-13,·,-10,-14
COc1cc(CNCCN2CCOCC2)ccc1OCc1c(Cl)cccc1Cl,49,-21,6,1,44,-4
Cc1cccc2c(N=O)c(O)n(CCc3ccccc3)c12,-14,1,-17,0,-9,3
SMILES,T cruzi repl,Calb FLC,PolyA inh,HIF act,CSC inhib,Beta apoptosis
CC(Cl)C(=O)NNC(=O)CNS(=O)(=O)c1ccccc1 (stereo not drawn),-3,0,-3,0,0,-7
CC(C)(C)c1ccc2c(c1)OC(C(=O)N/N=C\c1ccc[nH]1)CO2 (stereo not drawn),13,1,-19,0,119*,70
CCN(CC)CCNC(=O)c1ccc(NC(=O)c2cn(-c3ccccc3)nc2-c2cccs2)cc1,46,-9,5,0,33,79*
COc1ccc(/C=C2\Oc3cc(OCC(=O)N4CCC[C@H]4CO)ccc3C2=O)c(OC)c1,10,9,-5,0,-7,1
Cc1cccc(CN2CCCC(C(=O)N3CCc4ccccc4C3)C2)c1 (stereo not drawn),55*,-13,1,0,9,1
O=C(NC(=S)NNC(=O)c1ccccc1O)c1ccco1,-10,41,16,-33,15,0
CN(C)S(=O)(=O)c1ccc(/C(O)=C2/C(=O)C(=O)N(CCCN3CCOCC3)C2c2ccncc2)cc1 (stereo not drawn),-5,-4,-12,1,-3,-3
Cc1cc(Nc2cccc(F)c2)nc(-c2ccccc2O)n1,56*,-10,-37,0,102*,1
N#CC1=C(N)Oc2c(oc(CO)cc2=O)C1c1ccsc1 (stereo not drawn),-18,12,2,1,-22,-8
O=C(N/N=C/c1ccccc1)c1cc(-c2ccc3c(c2)OCO3)n[nH]1,16,2,-4,1,30,12
CCN1CCN(Cc2c3ccccc3cc3ccccc23)CC1,-8,-7,0,1,-14,3
O=C(N/N=C/c1ccc(O)cc1)c1cc(-c2ccc3c(c2)OCO3)n[nH]1,18,16,8,2,127*,11
CCc1ccc(-n2nnnc2SCC(=O)Nc2ccc(NC(C)=O)cc2)cc1,55*,6,5,-29,-2,·
O=C(NCCN1CCOCC1)C1CCN(c2ncnc3c2sc2cccc(F)c23)CC1,-4,1,-11,0,1,9
CC(C)Cc1ccc(C(=O)NCCOc2ccccc2)o1,0,-4,4,0,-12,2
CC(C)(C#N)NC(=O)C1CCCN1S(=O)(=O)c1ccc2ccccc2c1 (stereo not drawn),-2,-1,8,3,9,-5
COc1ccccc1CC(=O)Nc1ccc2c(c1)C(=O)NC2=O,-5,-1,7,0,-11,-9
O=C(COc1ccccc1)Nc1cccc(-c2nc3cc4ccccc4cc3[nH]2)c1,20,109*,-11,5,88*,33
CC(C)c1ccc(C(=O)NCCCN(C)C)cc1,60*,-5,15,0,-9,-2
O=C1CCc2ccc(OCCCCN3CCN(c4cccc(Cl)c4Cl)CC3)cc2N1,48,105*,16,-1,17,3
Cc1csc(=O)n1CCC(=O)OCC(=O)c1c(N)n(CC(C)C)c(=O)n(C)c1=O,7,4,12,0,0,-2
COc1ccc(/C=N/NC(=O)c2nnn(-c3nonc3N)c2-c2cccc(OC)c2)cc1,-1,0,17,·,-20,-9
